# Screening results from PubChem BioAssay.
# The list is not random: actives were taken first. Their share in the collection is about 1.2%.
# CaV13 ICDI inh: Disruptors of the CACNA1D IQ motif to Ca2+-dependent inactivation inhibitor domain association, primary screening, Förster resonance energy transfer in intact living … | inhibition, % at 12.3 µM | HEK cells, CFP/YFP FRET ICDI-IQ, plate reader, 10 min; percent FRET-ratio fall versus neutral wells | 340,000 tested, 0.098% active;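 active = mean replicate inhibition of at least 30% and at least 1% of replicates passing that level; inconclusive = only one of the two criteria is met; inactive = neither criterion is met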;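 note: 0% = median of the neutral control wells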
# FN deposition inh: fibronectin deposition inhibition; inhibition, % at 12.6 µM; 350,000 tested, 0.086% active; AH1F fibroblasts, Alexa488-fibronectin deposition fluorescence, overnight;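 active = mean inhibition across replicates of 30% or more, regardless of how many single replicates reach that level; inconclusive = mean under 30% yet at least half of replicates reach 30%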;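 note: positive control wells lacked labelled fibronectin entirely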
#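 Assay system: AH1F fibroblasts / Quantity: 10000 cells per well / Medium: DMEM plus 2% serum, read in PBS / Reagent: labelled fibronectin 24 nM / Dosing: single dose, pinned / Times: 1 h cell attachment, overnight exposure to compound and label / Signal: fluorescence, ex 485 nm, em 525 nm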
# SR-BI HDL uptake: blocks mouse SR-BI lipid uptake from DiI-HDL | 320,000 tested, 0.96% active | inhibition, % at 12.5 µM | ldlA[mSR-BI] CHO cells, DiI-HDL uptake fluorescence, 3 h;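 active = mean replicate inhibition of at least 70% and a set share of replicates each scoring 70 or more; inconclusive = meets just one of the two criteria; inactive = fails both criteria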;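 note: 0% = median of neutral control wells and 100% = median of positive control wells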
# Target sequence (Q61009 whole entry, looked up): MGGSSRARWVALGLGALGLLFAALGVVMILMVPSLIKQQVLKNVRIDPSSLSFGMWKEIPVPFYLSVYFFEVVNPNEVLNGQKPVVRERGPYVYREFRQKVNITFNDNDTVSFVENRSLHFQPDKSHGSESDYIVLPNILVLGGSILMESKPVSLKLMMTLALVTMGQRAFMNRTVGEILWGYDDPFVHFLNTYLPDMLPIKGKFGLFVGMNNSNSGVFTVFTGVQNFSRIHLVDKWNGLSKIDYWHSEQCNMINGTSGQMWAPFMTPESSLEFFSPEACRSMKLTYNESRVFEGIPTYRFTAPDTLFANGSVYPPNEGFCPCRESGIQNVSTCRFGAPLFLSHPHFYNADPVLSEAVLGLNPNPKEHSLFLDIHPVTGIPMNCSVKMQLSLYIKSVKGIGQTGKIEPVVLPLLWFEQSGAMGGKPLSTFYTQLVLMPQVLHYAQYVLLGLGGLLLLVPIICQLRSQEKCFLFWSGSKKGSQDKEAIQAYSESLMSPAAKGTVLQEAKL
# SR-BI uptake up: SR-BI HDL lipid transfer activation; CHO ldlA[mSR-BI] cells, DiI-HDL uptake fluorescence, 3 h; 100 = double the neutral-control signal; activation, % at 12.5 µM; 320,000 tested, 0.096% active;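 active = mean replicate activation of at least 60% and every replicate at or above 60%; inconclusive = mean or all-replicate condition met, but not both; inactive = mean below 60% and not all replicates reaching 60%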;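 note: 0% = median plate neutral-control signal and 100% = twice that signal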
#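 System: CHO ldlA[mSR-BI] cells / Medium: HEPES-buffered (25 mM, pH 7.4) F12 plus 0.5% BSA / Probe or stimulus: labelled HDL, 10 µg/mL / Doses: single compound concentration, delivered by pin transfer / Schedule: 3 h, 37 °C / Measured by: DiI fluorescence, bottom read / Measure: cell-associated DiI fluorescence as measure of HDL uptake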
# Efflux pump inh: blocks antifungal efflux pumps in multiplex yeast assay; 330,000 tested, 0.44% active; inhibition, % at 10 µM; S. cerevisiae Candida pump triplex, Nile Red efflux;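 active = plate passing quality check with inhibition over a set limit, or well fluorescence over plate mean plus 4 SD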;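 note: Nile Red retained in pooled yeast measured as flow cytometry median fluorescence; 0% = buffer negative control and 100% = Enniatin B positive control; higher means more Nile Red kept so more efflux inhibition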
# Cmpd fluor yeast: compound fluorescence in yeast efflux pump counter-screen; shares compounds with Efflux pump inh; AID 588517; fluorescence ratio to DMSO, % at 10 µM; S. cerevisiae AD/pABC3, flow cytometry; 1,700 tested, 4% active;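 active = fluorescence ratio to DMSO above its plate's cutoff, the plate mean ratio plus 5 SD, cut at about 210% in these data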;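 note: unstained yeast with no Nile Red so the signal is compound autofluorescence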
# CaMdr1 efflux inh: blocks the Candida albicans Mdr1 efflux pump in yeast; AID 588518; 1,700 tested, 1% active; S. cerevisiae AD/CaMDR1, Nile Red efflux, flow cytometry; inhibition, % at 10 µM; shares compounds with Efflux pump inh; in the data active = inhibition above about 26%;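 note: 0% = DMSO vehicle and 100% = reference inhibitor; higher means more Nile Red retained so more efflux inhibition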
# CaCdr2 efflux inh: blocks the Candida albicans Cdr2 efflux pump in yeast. shares compounds with Efflux pump inh. S. cerevisiae AD/CaCDR2, Nile Red retention, flow cytometry. Nile Red retention ratio vs DMSO, % at 10 µM. 1,700 tested, 4% active. AID 588520; in the data active = Nile Red retention ratio vs DMSO above about 190%;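 note: higher ratio means more blocking of Cdr2 efflux of the dye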
# CaCdr1 efflux inh: Candida Cdr1 efflux pump inhibition; shares compounds with Efflux pump inh; S. cerevisiae AD/CaCDR1, Nile Red efflux, flow cytometry; inhibition, % at 10 µM; 1,700 tested, 1% active;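 active = inhibition above the screen-wide mean plus twice its standard deviation, cut at about 32% in these data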
# DiI quencher: DiI fluorescence quenching in cell-free counter-screen; AC50, µM (doses to about 35 µM), for inactives: at the top dose activity change, negative = quenching; cell-free DiI-HDL fluorescence quenching, 30 min; 470 tested, 20% active; shares compounds with SR-BI HDL uptake;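 active = quenching, a falling signal, with AC50 below a set limit tied to the top valid dose, actives reach about 32 µM in these data; inconclusive = no clear call, values can overlap the other calls; inactive = rising signal, and the rest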
# An asterisk follows results filed as active; ? = inconclusive; nt = no result given; + = active, no number.
SMILES,CaV13 ICDI inh,FN deposition inh,SR-BI HDL uptake,SR-BI uptake up,Efflux pump inh,Cmpd fluor yeast,CaMdr1 efflux inh,CaCdr2 efflux inh,CaCdr1 efflux inh,others
Cc1ccc(Sc2nc(-c3ccccc3)nnc2C(F)(F)F)cc1,-4,-6,?,-70,0,nt,nt,nt,nt,DiI quencher=-1%
COc1ccc(CNC(=O)C[C@@H]2C=C[C@@H](NC(=O)Nc3ccc4c(c3)OCO4)[C@H](CO)O2)cc1,nt,2,nt,nt,nt,nt,nt,nt,nt,
COc1ccc(-c2nc3ccccc3c(=O)n2CCOc2ccccc2C)cc1,-4,7,42,-42,0.8*,104,0,110,0,
Nc1nonc1-n1nnc(C(=O)N/N=C/c2ccccc2Cl)c1COc1ccc(F)cc1,-4,0,29,-29,0,76,0,93,0,
C[C@@H]1CN([C@H](C)CO)C(=O)c2c(c3ccccc3n2C)-c2ccccc2CO[C@H]1CN(C)C(=O)[C@H](C)c1ccccc1,nt,9,nt,nt,nt,nt,nt,nt,nt,
COc1ccc(NC(=O)Nc2nnc(-c3ccccc3SCc3ccccc3)s2)cc1,-5,nt,101*,-101,0,nt,nt,nt,nt,DiI quencher=3.2µM*
O=C(COC(=O)c1c2ccccc2cc2ccccc12)Nc1ncc(C(F)(F)F)cc1Cl,-6,nt,30,-30,0.4*,113,0,110,0,
Cc1cc(=O)[nH]c(N/N=C/c2ccccc2Cl)n1,-5,1,0,0,0,nt,nt,nt,nt,
Cc1noc(C)c1S(=O)(=O)Nc1ccc2c(c1)C(=O)N([C@@H](C)CO)C[C@@H](C)[C@@H](CN(C)C(=O)Nc1ccccc1)OCCCC[C@@H](C)O2,nt,-1,nt,nt,nt,nt,nt,nt,nt,
Cc1ccc2c(c1)c(/C=C/c1cc[n+](C)cc1)c(C)n2C,-43,-444,5,-5,25*,+,32*,290*,16,
O=C(CCCC(=O)N(CC(=O)NC1CCCC1)C1CCCC1)Nc1ccccn1,-6,nt,?,-74,0,nt,nt,nt,nt,DiI quencher=1%
CCCOc1ccc(/C=c2\sc3nc(-c4ccco4)nn3c2=O)cc1OCC,nt,nt,19,-19,0,97,0,89,0,
Cc1cc(C)n(CC(=O)NC2CCCc3c2cnn3-c2ccc(C)c(C)c2)n1 (configuration not stated),-3,0,?,-72,0,nt,nt,nt,nt,DiI quencher=-2%
C[C@H](CO)N1C[C@H](C)[C@@H](CN(C)Cc2ccc3c(c2)OCO3)Oc2ccc(NC(=O)Cc3ccccc3)cc2CC1=O,nt,8,nt,nt,nt,nt,nt,nt,nt,
CC(C)(C)NC(=O)C(c1ccc(F)cc1)N(C(=O)CCC(=O)Nc1ccccn1)C1CCCC1 (configuration not stated),-6,10,-5,5,2.4*,103,0,131,0,
CCOC(=O)N1CCN(C(=O)CSCC(=O)Nc2nc(-c3ccc(OC)cc3)cs2)CC1,-3,8,64,-64,0,nt,nt,nt,nt,
CCSCC1COC(c2cccn2Cc2ccc(C)cc2)=N1 (configuration not stated),-3,-1,?,-70,0,nt,nt,nt,nt,DiI quencher=-5%
O=C(NCCn1cc(SCc2ccccc2)c2ccccc21)c1c(F)cccc1F,-8,0,?,-71,0,nt,nt,nt,nt,DiI quencher=-12%
O=S(=O)(c1cccc2cccnc12)N1CCN(c2ccccc2)CC1,-7,nt,-3,3,17*,110,0,102,0,
COc1ccc(C2C(C#N)=C(N)N(c3ccccc3C#N)C3=C2C(=O)CCC3)cc1CN1CCCC1 (configuration not stated),-3,-2,3,-3,9.6*,103,0,91,0,DiI quencher=-4%
C[C@@H]1CN([C@@H](C)CO)C(=O)CCCn2nncc2CO[C@@H]1CN(C)C,nt,3,nt,nt,nt,nt,nt,nt,nt,
CSc1ccc(CN(C)CC(=O)Nc2ccc(NC(C)=O)cc2)cc1,-2,6,8,-8,0,nt,nt,nt,nt,
COc1cccc(/C(O)=C2/C(=O)C(=O)N(CCCN3CCOCC3)C2c2ccncc2)c1 (configuration not stated),-6,4,-21,21,0,nt,nt,nt,nt,
CO[C@H]1CN(C)C(=O)c2cc(NC(=O)Nc3ccccc3)ccc2OC[C@H](C)N(C(=O)CC2CC2)C[C@H]1C,nt,-10,nt,nt,nt,nt,nt,nt,nt,
CNc1nc(-c2ccc3c(c2)CCN3C(=O)c2ccccc2F)c(C)s1,-6,nt,57,-57,0,nt,nt,nt,nt,DiI quencher=-4%
Cc1cc2ccccc2n2c(SCC(=O)Nc3ccc(S(=O)(=O)N4CCC(C)CC4)cc3)nnc12,-2,6,5,-5,6.8*,96,0,114,0,
CCc1cc(=O)oc2c3c(cc(OCC(=O)NCc4ccco4)c12)OC(C)(C)CC3,nt,nt,?,-76,0,nt,nt,nt,nt,DiI quencher=0%
CCCCn1nc2cc(C(=O)NC3CCCc4ccccc43)ccc2c1OCC (configuration not stated),-5,5,80*,-80,0,nt,nt,nt,nt,DiI quencher=-3%
